{"source": "paper PMC9359741", "about": "(Clinical Cancer Research, 2022)", "key": {"pancreatic cancer": {"system": "pancreatic cancer", "conditions": "plus nivolumab; pancreatic cancer (N = 31); MSI-Stable; cited from earlier work"}, "[1]": {"system": "patients with selected advanced solid tumors", "assay_type": "in vivo, human", "conditions": "Phase 1b", "summary_of_the_method": "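Adults (≥18 y) with histologically or cytologically confirmed selected advanced solid tumours. Oral test compound started at 200 mg QD, with planned escalation to 400 mg QD, plus anti-PD-1 antibody 2 mg/kg IV every 3 weeks. DLT incidence defined the MTD (DLT criteria in supplement). AEs and lab abnormalities were graded by CTCAE v4.03 in all patients given ≥1 dose and summarized descriptively.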"}, "[2]": {"system": "patients with PDA, PD-1/PD-L1 IR advanced solid tumors or prOVCA", "experiment": "Phase 2, ARRY-382 300 mg QD plus pembrolizumab 200 mg IV Q3W: adverse events", "assay_type": "in vivo, human", "conditions": "all patients", "summary_of_the_method": "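Open-label study at 12 US centres with three cohorts: pancreatic ductal adenocarcinoma after ≥1 prior systemic line; tumours progressing on anti-PD-1/PD-L1; ovarian, peritoneal or fallopian cancer progressing ≤6 months after ≥4 platinum cycles. Oral test compound 300 mg QD plus anti-PD-1 antibody 200 mg IV every 3 weeks. AEs, SAEs and labs graded by CTCAE v4.03 in all dosed patients; descriptive summary.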"}, "[3]": {"system": "advanced/metastatic PDA or colorectal cancer", "conditions": "plus durvalumab; cited from earlier work"}, "[4]": {"system": "HNSCC, relapsed/refractory glioblastoma", "conditions": "plus spartalizumab; cited from earlier work"}}}
{"compound": "cabiralizumab: a CSF-1R–targeting antibody", "values": [{"measurement": "Patients with a PR", "setting": "pancreatic cancer", "result": 3, "unit": "patients"}]}
{"compound": "pembrolizumab: humanized monoclonal antibody that blocks the interaction between PD-1 and its ligands PD-L1 and PD-L2 [reference compound]", "values": [{"measurement": "Pembrolizumab-related AEs: All AEs", "setting": "[1]; Total, N = 19", "result": "12 (63.2%) n (%)"}, {"measurement": "Pembrolizumab-related increased AST", "setting": "[1]; all patients", "result": 36.8, "unit": "%"}, {"measurement": "Pembrolizumab-related increased lipase", "setting": "[1]; all patients", "result": 26.3, "unit": "%"}, {"measurement": "AEs considered to be related to pembrolizumab", "setting": "[2]", "result": "36 (63.2%) n (%)"}]}
{"compound": "FC(F)(F)c1ccc(CNc2ccc(Cc3c[nH]c4ncc(Cl)cc34)cn2)cn1", "note": "[pexidartinib]", "values": [{"measurement": "Patients with stable disease", "setting": "[3]", "result": 4, "unit": "patients"}]}
{"compound": "CNC(=O)c1cc(Oc2ccc3nc(N[C@@H]4CCCC[C@H]4O)sc3c2)ccn1", "note": "[BLZ945]", "values": [{"measurement": "Patients with a PR", "setting": "[4]", "result": 2, "unit": "patients"}]}
